Molecules are shown by their SMILES. Active and inactive are the calls of the source.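 Rule for the calls, unless noted: active = viability at or below 10% of carrier control in both of two separate runs; inconclusive = viability at or below 10% in only one of the two runs; inactive = the rest.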

We go through twelve molecules from PubChem BioAssay.

The nature of experiment [1]: reduced viability of SK-BR-3 breast cancer cells – cell-based, 24 h, human, pilot screen (AID 572).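 Note: compound exposure lasted between 18 and 24 h rather than exactly 24 h; 100% = carrier-treated control wells.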 As to conditions: SK-BR-3 viability, CellTiter-Glo luminescence, at 10 µM, stronger effect = lower value. For orientation: ATP-based viability assays read luminescence as a measure of living cells.
Experiment [2] can be described thus: HUVEC growth inhibition – cell-based, human, primary screen (AID 575;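 active = viability at or below 30% in both replicate assays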;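 note: 100% = median of untreated cell wells with 0.1% DMSO on each plate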). As to conditions: HUVEC proliferation, CellTiter-Glo luminescence, 72 h; at 10 µM; stronger effect = lower value. Put shortly:
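Test system: primary human umbilical vein endothelial cells; medium: endothelial basal medium with 2% FBS plus growth supplements; dosing: 10 µM compound only; times: 72 h treatment at 37 °C; signal: CTG luminescence; read-out: % viability relative to median vehicle-well signal on each plate; control set: vehicle and MePR control wells; plate: 384-well, collagen-coated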

Experiment [3] can be described thus: H69AR cell proliferation blockers – human, duplicate replicates, primary screen (AID 580;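 active = viability at or under a set limit in both replicates, limit being median viability minus 3 SD, cut at about 48% in these data, passing the limit was not always enough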;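 note: 100% = mean luminescence of untreated wells and 0% = no signal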). As to conditions: H69AR lung tumor cells viability, ATP luminescence, 72 h; at 10 µM; stronger effect = lower value.
Experiment [4] in a line: MRP1 drug-resistance reversers in H69AR cells – cell-based, doxorubicin co-treatment, pilot screen (AID 601;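 active = viability loss from added drug above about 55%, and viability with drug at most 40%, in both replicates, limit read from the data, passing the limit was not always enough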). As to conditions: CellTiter-Glo, 72 h, at 10 µM; for differential viability (reversal): stronger effect = higher value.
The nature of experiment [5]: yeast transport mutant growth inhibition pilot in 384-well plates, post-Golgi transport modulator project (AID 636; in the data active = inhibition above about 31%). As to conditions: absorbance 615 nm, about 18 h, stronger effect = higher value.
Experiment [6] in a line: growth suppression of yeast trafficking mutant, preliminary HTS, modulators of trafficking downstream of Golgi apparatus project, 1536-format plate, OD 615 nm (AID 637; in the data active = inhibition above about 30%). As to conditions: yeast transport mutant growth, absorbance 615 nm, 18 h; stronger effect = higher value.
[7] abbreviates: H69AR cells + 2 uM doxorubicin, measured here: viability with 2 uM doxorubicin, stronger effect = lower value.
The mark [8] stands for this setting: H69AR cells, compound alone cytotoxicity.

The term viability denotes a read-out of living cells in per cent, often relative to untreated cells. For orientation: inhibition means the drop in the measured response relative to a control, in per cent. As to `CC1(C)Cc2c(sc3c2C2=NCCN2C=N3)CS1`, the viability is 87% (inactive) in experiment [1]; 108% (inactive) in experiment [2]; 105% (inactive) in experiment [3]; 99.4% in experiment [4] (setting [7]); 105% in experiment [4] (setting [8]). In addition, in experiment [4] (H69AR cells + 2 uM doxorubicin), the differential viability (reversal) is 5.41% (inactive). In addition, the inhibition in experiment [5] was 2.05% (inactive); in experiment [6] it was 2.73% (inactive).
On to `CCCCNC(=O)NS(=O)(=O)c1ccc(C)cc1`, for which the viability was 97% (inactive) in experiment [1]; 76.7% (inactive) in experiment [2]; 95.3% (inactive) in experiment [3]; 101% in experiment [4] (setting [7]); 95.3% in experiment [4] (setting [8]). For the same molecule, the differential viability (reversal) in experiment [4] (H69AR cells + 2 uM doxorubicin) is -5.94% (inactive). For the same molecule, the inhibition is -1.04% (inactive) in experiment [5] and -2.5% (inactive) in experiment [6].
For the molecule `c1ccc(-c2nc3cnccn3c2Nc2ccc3c(c2)OCCO3)cc1`, the viability in experiment [1] is 96% (inactive); in experiment [2], 107% (inactive); in experiment [3], 91.5% (inactive); in experiment [4] (setting [7]), 52.9%; in experiment [4] (setting [8]), 91.5%. In experiment [4] (H69AR cells + 2 uM doxorubicin), the differential viability (reversal) is 38.5% (inactive). For the same molecule, the results for the inhibition in experiment [5] and in experiment [6] were -5.47% (inactive) and -1.27% (inactive), respectively.
In the case of `O=C(CNC(=O)c1cc2ccccc2o1)NCc1cccs1`, the viability in experiment [1] was 122% (inactive); in experiment [2], 80.8% (inactive); in experiment [3], 84.4% (inactive); in experiment [4] (setting [7]), 88.8%; in experiment [4] (setting [8]), 84.4%. In addition, the differential viability (reversal) in experiment [4] (H69AR cells + 2 uM doxorubicin) was -4.37% (inactive). Further, the inhibition in experiment [5] was 0.26% (inactive); in experiment [6] it was 5.74% (inactive).
On to `COCCn1nnnc1CN1CCC(Cc2ccccc2)CC1`, for which the viability in experiment [1] was 134% (inactive); in experiment [2], 102% (inactive); in experiment [3] it was 95.3% (inactive); in experiment [4] (setting [7]), 90.1%; in experiment [4] (setting [8]) it was 95.3%. Also, the differential viability (reversal) in experiment [4] (H69AR cells + 2 uM doxorubicin) was 5.17% (inactive). Besides, the inhibition in experiment [5] is -3.84% (inactive); in experiment [6] it was 4.68% (inactive).
Regarding `Cn1c(C(=O)OCC(=O)NCC2CCCO2)cc2sccc21` (stereo unspecified), the viability is 85% (inactive) in experiment [1]; 113% (inactive) in experiment [2]; 92.7% (inactive) in experiment [3]; 89.6% in experiment [4] (setting [7]); 92.7% in experiment [4] (setting [8]). For the same molecule, the differential viability (reversal) in experiment [4] (H69AR cells + 2 uM doxorubicin) is 3.19% (inactive). The inhibition in experiment [5] is -9.04% (inactive); in experiment [6] it was 2.9% (inactive).
Consider `CCc1nnc(-n2nc(C)cc2-c2ccccc2)n1N`, for which the viability in experiment [1] is 107% (inactive); in experiment [2] it was 118% (inactive); in experiment [3], 93.5% (inactive); in experiment [4] (setting [7]), 90.7%; in experiment [4] (setting [8]), 93.5%. Moreover, in experiment [4] (H69AR cells + 2 uM doxorubicin), the differential viability (reversal) was 2.83% (inactive). Moreover, the figures for the inhibition in experiment [5] and in experiment [6] were -2.47% (inactive) and -1.8% (inactive), respectively.
Consider `CCN1CCN(C(=O)N[C@@H](C(=O)N[C@@H]2C(=O)N3[C@@H]2SC(C)(C)[C@@H]3C(=O)O)c2ccccc2)C(=O)C1=O`, for which the viability was 96% (inactive) in experiment [1]; 84.1% (inactive) in experiment [2]; 91.5% (inactive) in experiment [3]; 105% in experiment [4] (setting [7]); 91.5% in experiment [4] (setting [8]). The differential viability (reversal) in experiment [4] (H69AR cells + 2 uM doxorubicin) is -13.4% (inactive). Moreover, the inhibition is -0.39% (inactive) in experiment [5] and 6.33% (inactive) in experiment [6].
In the case of `CCCCCC(=O)N(CN1C(=O)CCC1=O)c1ccccc1`, the viability in experiment [1] is 93% (inactive); in experiment [2] it was 104% (inactive); in experiment [3], 90.9% (inactive); in experiment [4] (setting [7]) it was 87.4%; in experiment [4] (setting [8]), 90.9%. In addition, the differential viability (reversal) in experiment [4] (H69AR cells + 2 uM doxorubicin) is 3.52% (inactive). Besides, the values for the inhibition in experiment [5] and in experiment [6] were -7.3% (inactive) and -0.73% (inactive), respectively.
As to `Cc1cc(C)n(CC(=O)O)n1`, the viability in experiment [1] was 88% (inactive); in experiment [2], 106% (inactive); in experiment [3] it was 88.4% (inactive); in experiment [4] (setting [7]), 107%; in experiment [4] (setting [8]), 88.4%. Also, the differential viability (reversal) in experiment [4] (H69AR cells + 2 uM doxorubicin) is -18.8% (inactive). Moreover, the inhibition in experiment [5] was -7.7% (inactive); in experiment [6], -1.45% (inactive).
Regarding `O=C(c1ccco1)N1CCN(c2nc(C(F)(F)F)nc3c2nnn3Cc2ccccc2)CC1`, the viability in experiment [1] was 133% (inactive); in experiment [2], 69.2% (inactive); in experiment [3] it was 73.3% (inactive); in experiment [4] (setting [7]) it was 75.8%; in experiment [4] (setting [8]) it was 73.3%. For the same molecule, the differential viability (reversal) in experiment [4] (H69AR cells + 2 uM doxorubicin) is -2.53% (inactive). For the same molecule, the inhibition in experiment [5] is -9.45% (inactive); in experiment [6], -0.16% (inactive).
For the molecule `OC(CCN1CCCCC1)(c1ccccc1)c1ccccc1`, the viability was 95% (inactive) in experiment [1]; 92.7% (inactive) in experiment [2]; 84.1% (inactive) in experiment [3]; 83.7% in experiment [4] (setting [7]); 84.1% in experiment [4] (setting [8]). Also, in experiment [4] (H69AR cells + 2 uM doxorubicin), the differential viability (reversal) was 0.38% (inactive). In addition, the inhibition in experiment [5] is -2.21% (inactive); in experiment [6] it was 0% (inactive).
